Measurements taken from ChEMBL document CHEMBL4610112, “Novel Pyrrolopyridone Bromodomain and Extra-Terminal Motif (BET) Inhibitors Effective in Endocrine-Resistant ER+ Breast Cancer with Acquired Resistance to Fulvestrant and Palbociclib” (J Med Chem, 2020).

Key:
[1] = target: Bromodomain adjacent to zinc finger domain protein 2B (Homo sapiens, UniProt Q9UIF8); assay: Binding affinity to human partial length BAZ2B (S2054 to S2168 residues) expressed in bacterial expression system by BROMOscan assay
Summary of the method: (§1)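 BROMOscan panel of 40 bromodomains. Kd for DNA-tagged bromodomains determined by competition against an immobilized proprietary reference ligand.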

[2] = Growth inhibition of fulvestrant-resistant human MCF7:CFR cells measured after 5 days by Hoechst 33342 dye based imaging analysis; format: functional, cell-based; details: 120 h
Summary of the method: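 MCF-7:CFR cells kept 2 days in phenol red-free RPMI 1640 with 10% charcoal–dextran FBS, then seeded at 2000 cells/well. Single treatment at 0.1 nM–10 μM (0.1% DMSO final) for 5 days. Nuclei stained with Hoechst 33342 and counted by imaging. Survival normalized to DMSO (100%) and JQ1 3 μM (0%). Mean ± SEM from at least two passages, triplicates in each.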

[3] = target: Bromodomain and WD repeat-containing protein 1 (Homo sapiens, UniProt Q9NSI6); assay: Binding affinity to human partial length WDR9 bromodomain 2 (A1310 to E1430 residues) expressed in bacterial expression system by BROMOscan assay; summary of the method: as §1
MCF7:TAM1 = assay: Growth inhibition of tamoxifen-resistant human MCF7:TAM1 cells measured after 5 days by Hoechst 33342 dye based imaging analysis; format: functional, cell-based; details: MCF7:TAM1, 120 h
Summary of the method: (§2)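 Cells seeded at 2000/well in their maintenance medium, treated once the next day with compound (0.1 nM–10 μM; 0.1% DMSO final). Day 5 Hoechst 33342 staining with imaging count. Survival normalized to DMSO (100%) and JQ1 3 μM (0%). IC50 given as mean ± SEM from at least two passages, each in triplicate.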

[4] = Growth inhibition of fulvestrant-resistant human MCF7:CFR 3D spheroid cells at 100 nM supplemented with fresh medium containing compound every 2 to 3 days for 9 days by celltitre-glo assay relative to control; format: functional
Summary of the method: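 MCF-7:CFR cells seeded at 1000 cells/well in ultralow-attachment round-bottom plates and grown 24 h untreated as spheroids. Half the medium then replaced with 2× treatment medium, repeated every 2–3 days. Viability read by CellTiter-Glo 3D luminescence at day 9 and normalized to blank (medium plus reagent).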

[5] = target: Nucleosome-remodeling factor subunit BPTF (Homo sapiens, UniProt Q12830); assay: Binding affinity to human partial length FALZ (S2791 to H2911 residues) expressed in bacterial expression system by BROMOscan assay; summary of the method: as §1
Cytochrome P450 3A4 = Cytochrome P450 3A4 (Homo sapiens, UniProt P08684); assay: Inhibition of human CYP3A4; format: ADME
[6] = target: Histone acetyltransferase KAT2A (Homo sapiens, UniProt Q92830); assay: Binding affinity to human partial length GCN5L2 (E726 to K837 residues) expressed in bacterial expression system by BROMOscan assay; summary of the method: as §1
[7] = target: SWI/SNF-related matrix-associated actin-dependent regulator of chromatin subfamily A member 2 (Homo sapiens, UniProt P51531); assay: Binding affinity to human partial length SMARCA2 (S1377 to Q1486 residues) expressed in bacterial expression system by BROMOscan assay; summary of the method: as §1
[8] = Growth inhibition of tamoxifen-sensitive human MCF7:WS8 cells measured after 5 days by Hoechst 33342 dye based imaging analysis; format: functional; details: MCF7:WS8, 120 h; summary of the method: as §2
[9] = Growth inhibition of human T47D:TDG cells harboring ESR1 D538G mutant measured after 5 days by Hoechst 33342 dye based imaging analysis; format: functional; details: 120 h; summary of the method: as §2
[10] = Growth inhibition of tamoxifen and palbociclib-resistant human MCF7:CPR cells measured after 5 days by Hoechst 33342 dye based imaging analysis; format: functional; details: 120 h; summary of the method: as §2
[11] = target: ATPase family AAA domain-containing protein 2B (Homo sapiens, UniProt Q9ULI0); assay: Binding affinity to human partial length ATAD2B (Q955 to R1082 residues) expressed in bacterial expression system by BROMOscan assay; summary of the method: as §1
[12] = target: Transcription intermediary factor 1-alpha (Homo sapiens, UniProt O15164); assay: Binding affinity to human partial length TRIM24 phd bromodomain (P790 to P977 residues) expressed in bacterial expression system by BROMOscan assay; summary of the method: as §1
Protein polybromo-1 = Protein polybromo-1 (Homo sapiens, UniProt Q86U86); assay: Binding affinity to human partial length PBRM1 bromodomain 2 (S178 to E291 residues) expressed in bacterial expression system by BROMOscan assay; summary of the method: as §1
[13] = target: E3 ubiquitin-protein ligase TRIM33 (Homo sapiens, UniProt Q9UPN9); assay: Binding affinity to human partial length TRIM33 phd bromodomain (D882 to A1087 residues) expressed in bacterial expression system by BROMOscan assay; summary of the method: as §1
[14] = target: Bromodomain-containing protein 7 (Homo sapiens, UniProt Q9NPI1); assay: Binding affinity to human partial length BRD7 (L125 to R254 residues) expressed in mammalian expression system by BROMOscan assay; summary of the method: as §1
[15] = target: SWI/SNF-related matrix-associated actin-dependent regulator of chromatin subfamily A member 4 (Homo sapiens, UniProt P51532); assay: Binding affinity to human partial length SMARCA4 (A1448 to S1575 residues) expressed in bacterial expression system by BROMOscan assay; summary of the method: as §1
[16] = target: Histone acetyltransferase KAT2B (Homo sapiens, UniProt Q92831); assay: Binding affinity to human partial length PCAF (G715 to D831 residues) expressed in bacterial expression system by BROMOscan assay; summary of the method: as §1
[17] = target: Bromodomain and PHD finger-containing protein 3 (Homo sapiens, UniProt Q9ULD4); assay: Binding affinity to human partial length BRPF3 (E588 to G701 residues) expressed in bacterial expression system by BROMOscan assay; summary of the method: as §1
[18] = Growth inhibition of tamoxifen-resistant human MCF7:5C cells measured after 5 days by Hoechst 33342 dye based imaging analysis; format: functional; details: 120 h; summary of the method: as §2
[19] = target: Bromodomain-containing protein 8 (Homo sapiens, UniProt Q9H0E9); assay: Binding affinity to human partial length BRD8 BD2 (D1095 to F1235 residues) expressed in mammalian expression system BROMOscan assay; summary of the method: as §1
[20] = target: ATPase family AAA domain-containing protein 2 (Homo sapiens, UniProt Q6PL18); assay: Binding affinity to human partial length ATAD2A (Q981 to R1108 residues) expressed in bacterial expression system by BROMOscan assay; summary of the method: as §1
T47D = assay: Growth inhibition of tamoxifen-sensitive human T47D cells measured after 5 days by Hoechst 33342 dye based imaging analysis; format: functional, cell-based; details: 120 h; summary of the method: as §2

E3 ubiquitin-protein ligase TRIM33, sequence (Q9UPN9 whole entry, the tested form may be a part): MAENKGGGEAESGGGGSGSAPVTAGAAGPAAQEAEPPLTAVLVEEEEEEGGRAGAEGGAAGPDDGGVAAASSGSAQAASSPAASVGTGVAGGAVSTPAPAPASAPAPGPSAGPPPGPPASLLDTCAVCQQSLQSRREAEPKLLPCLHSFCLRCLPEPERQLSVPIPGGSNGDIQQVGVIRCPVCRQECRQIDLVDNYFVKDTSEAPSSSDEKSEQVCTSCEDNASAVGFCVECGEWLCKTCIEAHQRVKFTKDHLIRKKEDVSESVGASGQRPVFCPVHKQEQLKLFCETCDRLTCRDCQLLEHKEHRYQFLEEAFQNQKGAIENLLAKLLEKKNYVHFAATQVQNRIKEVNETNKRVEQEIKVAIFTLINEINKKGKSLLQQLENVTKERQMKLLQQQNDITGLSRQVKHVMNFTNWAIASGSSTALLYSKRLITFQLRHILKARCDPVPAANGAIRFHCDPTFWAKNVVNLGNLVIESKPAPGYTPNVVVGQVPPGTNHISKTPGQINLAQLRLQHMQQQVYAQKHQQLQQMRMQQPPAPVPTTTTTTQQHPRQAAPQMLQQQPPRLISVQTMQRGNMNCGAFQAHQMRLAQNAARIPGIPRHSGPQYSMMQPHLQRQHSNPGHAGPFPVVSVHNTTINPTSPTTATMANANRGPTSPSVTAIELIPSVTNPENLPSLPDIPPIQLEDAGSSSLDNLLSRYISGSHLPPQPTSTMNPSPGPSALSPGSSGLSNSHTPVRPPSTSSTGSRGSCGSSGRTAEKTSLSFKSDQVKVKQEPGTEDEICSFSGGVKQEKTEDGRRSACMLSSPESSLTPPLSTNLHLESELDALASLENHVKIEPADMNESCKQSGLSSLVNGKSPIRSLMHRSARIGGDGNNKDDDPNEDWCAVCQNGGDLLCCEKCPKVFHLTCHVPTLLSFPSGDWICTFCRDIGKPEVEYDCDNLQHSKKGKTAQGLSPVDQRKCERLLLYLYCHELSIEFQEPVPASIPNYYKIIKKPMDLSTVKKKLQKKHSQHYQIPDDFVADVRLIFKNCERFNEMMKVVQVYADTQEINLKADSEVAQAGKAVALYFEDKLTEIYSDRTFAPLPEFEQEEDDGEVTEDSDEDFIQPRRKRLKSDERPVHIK
Transcription intermediary factor 1-alpha, sequence (O15164 whole entry, the tested form may be a part): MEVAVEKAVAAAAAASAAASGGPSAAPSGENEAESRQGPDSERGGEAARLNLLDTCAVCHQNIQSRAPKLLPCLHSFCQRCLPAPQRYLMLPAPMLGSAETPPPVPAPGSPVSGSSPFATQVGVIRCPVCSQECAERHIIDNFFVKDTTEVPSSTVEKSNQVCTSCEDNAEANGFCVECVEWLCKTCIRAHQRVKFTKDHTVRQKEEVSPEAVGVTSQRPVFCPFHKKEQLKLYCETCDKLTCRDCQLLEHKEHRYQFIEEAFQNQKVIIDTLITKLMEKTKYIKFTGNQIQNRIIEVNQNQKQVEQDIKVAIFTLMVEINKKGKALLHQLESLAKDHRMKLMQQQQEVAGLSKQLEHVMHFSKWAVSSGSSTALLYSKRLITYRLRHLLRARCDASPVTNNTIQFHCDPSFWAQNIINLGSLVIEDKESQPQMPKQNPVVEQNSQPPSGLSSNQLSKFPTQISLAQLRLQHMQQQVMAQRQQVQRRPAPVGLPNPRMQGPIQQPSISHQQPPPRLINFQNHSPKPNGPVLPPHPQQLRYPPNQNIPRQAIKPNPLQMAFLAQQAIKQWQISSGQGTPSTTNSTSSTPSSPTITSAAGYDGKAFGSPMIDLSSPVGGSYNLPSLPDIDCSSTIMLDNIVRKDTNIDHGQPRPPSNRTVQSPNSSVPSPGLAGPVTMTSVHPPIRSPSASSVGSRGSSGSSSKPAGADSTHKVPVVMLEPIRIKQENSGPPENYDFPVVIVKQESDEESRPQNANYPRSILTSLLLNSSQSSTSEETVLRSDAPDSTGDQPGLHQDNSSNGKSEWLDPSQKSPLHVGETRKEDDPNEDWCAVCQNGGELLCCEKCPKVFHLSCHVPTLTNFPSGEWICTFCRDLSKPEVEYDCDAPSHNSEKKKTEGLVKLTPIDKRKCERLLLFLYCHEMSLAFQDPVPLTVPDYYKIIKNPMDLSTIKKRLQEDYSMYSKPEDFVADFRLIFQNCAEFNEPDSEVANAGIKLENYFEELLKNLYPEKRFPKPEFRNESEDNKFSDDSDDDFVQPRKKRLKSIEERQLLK
Bromodomain adjacent to zinc finger domain protein 2B, sequence (Q9UIF8 whole entry, the tested form may be a part): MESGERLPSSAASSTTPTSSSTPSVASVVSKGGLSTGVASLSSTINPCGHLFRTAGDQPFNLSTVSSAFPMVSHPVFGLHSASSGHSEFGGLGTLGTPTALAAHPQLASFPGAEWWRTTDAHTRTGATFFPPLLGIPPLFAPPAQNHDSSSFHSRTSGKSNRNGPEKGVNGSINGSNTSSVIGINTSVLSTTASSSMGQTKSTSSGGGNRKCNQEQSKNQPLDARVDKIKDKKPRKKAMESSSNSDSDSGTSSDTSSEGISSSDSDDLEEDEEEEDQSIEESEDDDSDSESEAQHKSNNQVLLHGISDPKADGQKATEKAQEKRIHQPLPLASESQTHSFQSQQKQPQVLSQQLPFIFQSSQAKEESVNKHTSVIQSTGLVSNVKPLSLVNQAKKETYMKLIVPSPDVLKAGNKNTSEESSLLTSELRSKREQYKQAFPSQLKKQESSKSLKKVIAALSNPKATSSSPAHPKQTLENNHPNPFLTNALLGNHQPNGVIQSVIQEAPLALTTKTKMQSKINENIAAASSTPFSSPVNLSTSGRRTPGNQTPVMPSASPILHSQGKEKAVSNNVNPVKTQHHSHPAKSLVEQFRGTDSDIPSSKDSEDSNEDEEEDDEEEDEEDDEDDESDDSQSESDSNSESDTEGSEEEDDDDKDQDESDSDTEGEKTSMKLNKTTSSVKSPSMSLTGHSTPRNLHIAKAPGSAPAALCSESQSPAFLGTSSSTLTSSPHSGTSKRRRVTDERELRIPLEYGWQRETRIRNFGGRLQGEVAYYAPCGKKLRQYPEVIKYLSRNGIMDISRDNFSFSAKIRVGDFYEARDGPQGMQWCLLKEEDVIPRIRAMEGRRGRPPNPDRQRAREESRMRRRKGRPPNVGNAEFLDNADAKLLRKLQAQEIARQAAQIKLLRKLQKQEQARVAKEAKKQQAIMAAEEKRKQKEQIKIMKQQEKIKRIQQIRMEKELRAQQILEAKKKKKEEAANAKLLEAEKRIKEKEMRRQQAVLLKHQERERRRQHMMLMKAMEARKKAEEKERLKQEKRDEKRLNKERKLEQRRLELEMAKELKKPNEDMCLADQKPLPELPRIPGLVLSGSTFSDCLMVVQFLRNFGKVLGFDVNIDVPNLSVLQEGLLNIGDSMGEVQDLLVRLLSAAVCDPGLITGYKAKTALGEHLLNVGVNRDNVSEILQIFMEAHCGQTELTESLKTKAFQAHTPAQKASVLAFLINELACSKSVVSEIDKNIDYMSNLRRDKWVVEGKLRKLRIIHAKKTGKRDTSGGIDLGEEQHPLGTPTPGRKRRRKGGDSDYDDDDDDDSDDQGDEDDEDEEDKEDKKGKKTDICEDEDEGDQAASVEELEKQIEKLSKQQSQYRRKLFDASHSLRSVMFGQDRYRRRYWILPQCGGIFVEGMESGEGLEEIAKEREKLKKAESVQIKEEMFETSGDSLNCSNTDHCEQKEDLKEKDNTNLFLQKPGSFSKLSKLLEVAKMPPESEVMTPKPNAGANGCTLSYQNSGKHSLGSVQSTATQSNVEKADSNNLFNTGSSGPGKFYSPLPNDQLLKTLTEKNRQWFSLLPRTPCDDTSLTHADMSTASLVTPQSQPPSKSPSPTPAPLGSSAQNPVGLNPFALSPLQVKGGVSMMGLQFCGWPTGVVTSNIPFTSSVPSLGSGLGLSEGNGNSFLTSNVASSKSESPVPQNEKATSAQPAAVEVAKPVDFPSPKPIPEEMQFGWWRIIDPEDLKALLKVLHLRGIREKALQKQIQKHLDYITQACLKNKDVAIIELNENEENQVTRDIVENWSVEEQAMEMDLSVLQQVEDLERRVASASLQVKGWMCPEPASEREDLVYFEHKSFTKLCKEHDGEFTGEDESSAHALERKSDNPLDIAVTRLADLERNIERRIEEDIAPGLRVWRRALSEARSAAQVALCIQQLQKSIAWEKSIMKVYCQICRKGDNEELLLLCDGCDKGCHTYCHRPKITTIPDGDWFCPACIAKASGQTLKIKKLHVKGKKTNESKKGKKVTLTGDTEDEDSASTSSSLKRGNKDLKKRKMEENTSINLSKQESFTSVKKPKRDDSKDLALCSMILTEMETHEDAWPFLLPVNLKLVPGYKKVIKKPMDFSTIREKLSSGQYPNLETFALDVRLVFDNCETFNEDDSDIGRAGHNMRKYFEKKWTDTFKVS
Bromodomain-containing protein 7, sequence (Q9NPI1 whole entry, the tested form may be a part): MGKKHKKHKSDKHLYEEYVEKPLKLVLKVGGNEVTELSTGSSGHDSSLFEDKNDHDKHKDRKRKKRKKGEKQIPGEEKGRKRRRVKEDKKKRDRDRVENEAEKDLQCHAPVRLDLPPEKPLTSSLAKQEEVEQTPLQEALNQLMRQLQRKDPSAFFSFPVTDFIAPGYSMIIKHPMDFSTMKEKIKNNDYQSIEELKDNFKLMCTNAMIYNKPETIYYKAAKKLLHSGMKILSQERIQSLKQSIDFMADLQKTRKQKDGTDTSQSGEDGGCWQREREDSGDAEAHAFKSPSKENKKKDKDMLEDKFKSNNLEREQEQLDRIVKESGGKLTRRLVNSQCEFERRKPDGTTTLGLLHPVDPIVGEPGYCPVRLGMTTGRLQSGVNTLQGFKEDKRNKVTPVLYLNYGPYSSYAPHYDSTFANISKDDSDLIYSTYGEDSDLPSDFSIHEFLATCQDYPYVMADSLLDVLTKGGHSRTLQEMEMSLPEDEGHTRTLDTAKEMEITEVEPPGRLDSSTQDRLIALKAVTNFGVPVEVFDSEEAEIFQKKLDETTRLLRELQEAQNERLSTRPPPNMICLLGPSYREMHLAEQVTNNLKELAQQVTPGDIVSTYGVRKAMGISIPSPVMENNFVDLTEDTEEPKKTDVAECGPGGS

For CCS(=O)(=O)Nc1cc(-c2cn(C)c3c(=O)[nH]ccc23)cc2c1ccn2C(C)(c1ccccn1)c1ccccn1, the Kd [1] was > 10000 nM, the IC50 [2] was 0.9 nM and the Kd [3] was > 10000 nM. The IC50 (MCF7:TAM1; read-out: IC50) was < 10 nM, the IC50 (MCF7:TAM1; read-out: pIC50 (converted)) was 3.16 nM and the “growth inhibition (GI)” value [4] was 100%. For the same compound, the Kd [5] was > 10000 nM, the IC50 (Cytochrome P450 3A4) was ≥ 10000 nM and the Kd [6] was > 10000 nM. For the same compound, the Kd [7] was > 10000 nM, the IC50 ([8]; read-out: IC50) was < 10 nM and the IC50 ([8]; read-out: pIC50 (converted)) was 3.98 nM. For the same compound, the IC50 ([9]; read-out: IC50) was < 10 nM, the IC50 ([9]; read-out: pIC50 (converted)) was 6.31 nM and the IC50 [10] was < 10 nM. The Kd [11] was > 10000 nM, the Kd [12] was > 10000 nM and the Kd (Protein polybromo-1) was > 10000 nM. For the same compound, the Kd [13] was > 10000 nM, the Kd [14] was > 10000 nM and the Kd [15] was > 10000 nM. The Kd [16] was > 10000 nM, the Kd [17] was > 10000 nM and the IC50 ([18]; read-out: IC50) was < 10 nM. For the same compound, the IC50 ([18]; read-out: pIC50 (converted)) was 2 nM, the Kd [19] was > 10000 nM and the Kd [20] was > 10000 nM. The IC50 (T47D; read-out: IC50) was < 10 nM and the IC50 (T47D; read-out: pIC50 (converted)) was 3.16 nM.
